The values that follow come from ChEMBL document CHEMBL4732088, “Identification and optimization of piperlongumine analogues as potential antioxidant and anti-inflammatory agents via activation of Nrf2” (Eur J Med Chem, 2021).

Each structure is given as a SMILES string. Active and inactive are the calls of the source. No cut-off for these calls is given here.

Assay [1] concerns PC-12. In words: Protection against H2O2-induced mitochondrial dysfunction in rat PC12 cells assessed as change in mitochondrial membrane potential at 5 uM pretreated with compound followed by H2O2 addition by JC-1 staining based flow cytometry (reference value: 78.7 %). Format: functional. The method in brief: (§1)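 Mitochondrial membrane potential in PC12 cells pretreated with compound (5, 10, 20 μM), then exposed to H₂O₂ (200 μM) or 6-OHDA (150 μM). JC-1 staining, red-to-green fluorescence shift read by flow cytometry. Mean ± SD, n = 3.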
(In general: In flow cytometry, cells or beads pass a laser one at a time.)

The target in assay [2] is T1, Nuclear factor erythroid 2-related factor 2 (Rattus norvegicus) (UniProt O54968).
T1 sequence (whole entry): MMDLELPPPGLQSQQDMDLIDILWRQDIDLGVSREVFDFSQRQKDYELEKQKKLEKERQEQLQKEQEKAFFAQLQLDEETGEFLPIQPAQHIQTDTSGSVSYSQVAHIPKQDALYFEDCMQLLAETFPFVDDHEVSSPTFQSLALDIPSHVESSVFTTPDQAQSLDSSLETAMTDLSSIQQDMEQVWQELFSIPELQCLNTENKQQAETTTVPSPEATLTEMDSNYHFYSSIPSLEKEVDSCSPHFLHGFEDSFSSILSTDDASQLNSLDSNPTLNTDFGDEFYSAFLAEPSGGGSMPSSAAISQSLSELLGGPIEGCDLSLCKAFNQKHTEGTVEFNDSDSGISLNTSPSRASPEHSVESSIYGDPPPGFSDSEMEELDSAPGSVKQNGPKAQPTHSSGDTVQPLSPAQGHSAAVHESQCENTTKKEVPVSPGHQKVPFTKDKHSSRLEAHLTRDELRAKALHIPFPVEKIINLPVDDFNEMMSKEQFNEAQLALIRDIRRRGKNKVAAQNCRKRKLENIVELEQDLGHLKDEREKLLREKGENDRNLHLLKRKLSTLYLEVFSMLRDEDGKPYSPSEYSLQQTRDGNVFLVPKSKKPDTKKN
Nature of the assay: Activation of Nrf2 in rat PC12 cells assessed as increase in GCLC protein level after 24 hrs by Western blot analysis. Format: cell-based. Particulars: PC-12, filed as activator, dose 5-20 µM. The essentials:
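PC12 cells treated with compound for 24 h at rising concentrations; NQO1, HO-1, TrxR1, GCLM, GCLC protein detected by Western blot.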
On the technique in general: In western blotting, separated proteins are transferred to a membrane and probed.

Assay [3] deals with BV-2. Nature of the assay: Antiinflammatory activity in mouse BV2 cells transfected with control siRNA assessed as reduction in LPS-induced NO production at 20 uM pretreated with compound followed by LPS stimulation for 18 hrs.
The subject of assay [4] is PC-12. In words: Protection against H2O2-induced mitochondrial dysfunction in rat PC12 cells assessed as change in mitochondrial membrane potential loss at 5 uM pretreated with compound followed by H2O2 addition by JC-1 staining based flow cytometry (reference value: 21.3 %). Format: functional. The essentials:
as §1

The test system of assay [5] is PC-12. In words: Protection against 6-OHDA-induced apoptosis in rat PC12 cells assessed as necrotic cells at 20 uM incubated for 24 hrs by annexin V FITC/propidium iodide staining based flow cytometry (reference value: 1.1 %). Format: functional.
The target of assay [6] is T1, Nuclear factor erythroid 2-related factor 2 (Rattus norvegicus). In words: Activation of Nrf2 in rat PC12 cells assessed as increase in HO-1 protein level at 20 uM after 12 hrs by Western blot analysis. Format: cell-based. As to conditions: PC-12, filed as activator.
For assay [7], the system named is BV-2. In words: Antiinflammatory activity in mouse BV2 cells transfected with Nrf2 siRNA assessed as reduction in LPS-induced NO production at 20 uM pretreated with compound followed by LPS stimulation for 18 hrs.
Assay [8] deals with PC-12. In words: Protection against H2O2-induced apoptosis in rat PC12 cells assessed as late apoptotic cells at 20 uM incubated for 24 hrs by annexin V FITC/propidium iodide staining based flow cytometry (reference value: 16.2 %). Format: functional.
Assay [9] deals with T2, Nuclear factor erythroid 2-related factor 2 (Mus musculus) (UniProt Q60795).
T2 sequence (whole entry): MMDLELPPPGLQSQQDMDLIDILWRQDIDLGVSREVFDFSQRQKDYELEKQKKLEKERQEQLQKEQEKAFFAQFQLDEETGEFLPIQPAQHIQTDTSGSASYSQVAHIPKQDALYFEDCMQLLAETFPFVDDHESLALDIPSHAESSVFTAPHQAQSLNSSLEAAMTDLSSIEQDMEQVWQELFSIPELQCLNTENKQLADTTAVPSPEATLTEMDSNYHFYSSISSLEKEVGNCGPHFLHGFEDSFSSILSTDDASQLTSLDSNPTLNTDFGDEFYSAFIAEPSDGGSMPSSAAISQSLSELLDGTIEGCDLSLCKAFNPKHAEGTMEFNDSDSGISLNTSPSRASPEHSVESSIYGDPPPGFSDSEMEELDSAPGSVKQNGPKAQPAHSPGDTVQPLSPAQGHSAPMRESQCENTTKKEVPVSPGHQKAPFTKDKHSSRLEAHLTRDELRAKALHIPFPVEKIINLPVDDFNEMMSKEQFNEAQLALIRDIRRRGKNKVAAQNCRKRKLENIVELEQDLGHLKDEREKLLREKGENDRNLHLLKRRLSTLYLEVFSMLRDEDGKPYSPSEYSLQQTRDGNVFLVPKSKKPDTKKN
Nature of the assay: Activation of Nrf2 in mouse BV2 cells assessed as inhibition of LPS-induced IL-6 production at 5 to 20 uM by ELISA. Format: cell-based. Particulars: BV-2, filed as activator, dose 5-20 µM. The method in brief:
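BV2 microglia pretreated with compound, then LPS-stimulated; IL-6 quantified by ELISA kit; mean ± SD, n = 3.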

Assay [10] deals with T2, Nuclear factor erythroid 2-related factor 2 (Mus musculus). In words: Activation of Nrf2 in mouse BV2 cells assessed as upregulation of GCLM protein expression after 24 hrs by Western blot analysis. Format: cell-based. Particulars: BV-2, filed as activator, dose 5-20 µM. The essentials:
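BV2 microglia exposed to compound for 24 h over a concentration series; Nrf2, NQO1, HO-1, TrxR1, GCLM and GCLC protein levels read by Western blot.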

Assay [11] concerns PC-12. Nature of the assay: Neuroprotective activity against 6-OHDA-induced apoptosis in rat PC12 cells assessed as reduction in apoptotic nuclei at 5 to 20 uM pretreated with compound followed by Hoechst 33342 staining based fluorescence microscopy analysis. As to conditions: dose 5-20 µM.
The subject of assay [12] is PC-12. Nature of the assay: Prevention of H2O2-induced calcium overload in rat PC12 cells assessed as reduction in intracellular free calcium by measuring mean fluorescence intensity at 10 uM pretreated with compound followed by H2O2 addition measured after 24 hrs by Fluo-3AM based fluorescence assay (reference value: 17791.36%). Format: functional.
The nature of assay [13]: Antioxidant activity assessed as DPPH radical scavenging activity. Format: functional. (The DPPH test is a chemical assay of radical scavenging.)
In assay [14] the test system is PC-12. Nature of the assay: Protection against 6-OHDA-induced apoptosis in rat PC12 cells assessed as necrotic cells at 5 uM incubated for 24 hrs by annexin V FITC/propidium iodide staining based flow cytometry (reference value: 1.1 %). Format: functional.
In assay [15] the test system is PC-12. In words: Neuroprotective activity against H2O2-induced apoptosis in rat PC12 cells assessed as reduction in apoptotic nuclei at 5 to 20 uM pretreated with compound followed by H2O2 addition by Hoechst 33342 staining based fluorescence microscopy analysis. Format: functional, cell-based. As to conditions: dose 5-20 µM. The essentials: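 PC12 cells pretreated with compound before H₂O₂ or 6-OHDA; nuclei stained with Hoechst 33342, imaged on a high-content system with phase-contrast views; apoptotic nuclei scored as bright condensed aggregates; n = 3.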

Regarding `CCN(C)C(=O)N1CCN(C(=O)/C=C/c2ccc(F)cc2)C1=O`, the Activity was 86.7% in assay [1]; “Dose-dependent effect” in assay [2]; 13.2% in assay [4]; 0.8% in assay [5]; 3.7% in [8]; “Dose-dependent effect” in assay [10]. Further, in assay [14], the Activity stood at 1%. The result in [3], in assay [6], in [9], in assay [11] and in assay [15] was Active. Moreover, the outcome in [7] and in [13] was inactive. In [12], the Flu intensity is on record as 7793.41.
